The target of series [1] is T1, Prostaglandin E synthase (Homo sapiens) (UniProt O14684).
T1 sequence (whole entry): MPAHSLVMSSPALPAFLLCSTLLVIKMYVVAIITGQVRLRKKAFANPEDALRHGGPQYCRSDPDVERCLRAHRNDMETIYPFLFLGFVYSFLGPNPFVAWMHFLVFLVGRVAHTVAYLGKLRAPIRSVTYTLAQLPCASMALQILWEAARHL
Briefly: Inhibition of mPGES-1 obtained from IL-beta stimulated human A549 cells microsomes assessed as residual activity by measuring conversion of PGH2 to PGE2 at 10 uM by cell-free RP-HPLC method. As to conditions: Microsome. In short, it runs like this: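 Microsomes from A549 cells stimulated with IL-1β (1 ng/ml) for 48 h. Diluted in 0.1 M potassium phosphate pH 7.4 with 2.5 mM glutathione. Pre-incubated 15 min on ice with compound (single 10 µM, or 0.03–10 µM for the curve) or 1% DMSO. 20 µM PGH2 added for 1 min; stopped with FeCl3/citric acid containing 11β-PGE2 standard. PGE2 measured by SPE and RP-HPLC. n = 3.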

The target of series [2] is T2, Polyunsaturated fatty acid 5-lipoxygenase (Homo sapiens) (UniProt P09917).
T2 sequence (whole entry): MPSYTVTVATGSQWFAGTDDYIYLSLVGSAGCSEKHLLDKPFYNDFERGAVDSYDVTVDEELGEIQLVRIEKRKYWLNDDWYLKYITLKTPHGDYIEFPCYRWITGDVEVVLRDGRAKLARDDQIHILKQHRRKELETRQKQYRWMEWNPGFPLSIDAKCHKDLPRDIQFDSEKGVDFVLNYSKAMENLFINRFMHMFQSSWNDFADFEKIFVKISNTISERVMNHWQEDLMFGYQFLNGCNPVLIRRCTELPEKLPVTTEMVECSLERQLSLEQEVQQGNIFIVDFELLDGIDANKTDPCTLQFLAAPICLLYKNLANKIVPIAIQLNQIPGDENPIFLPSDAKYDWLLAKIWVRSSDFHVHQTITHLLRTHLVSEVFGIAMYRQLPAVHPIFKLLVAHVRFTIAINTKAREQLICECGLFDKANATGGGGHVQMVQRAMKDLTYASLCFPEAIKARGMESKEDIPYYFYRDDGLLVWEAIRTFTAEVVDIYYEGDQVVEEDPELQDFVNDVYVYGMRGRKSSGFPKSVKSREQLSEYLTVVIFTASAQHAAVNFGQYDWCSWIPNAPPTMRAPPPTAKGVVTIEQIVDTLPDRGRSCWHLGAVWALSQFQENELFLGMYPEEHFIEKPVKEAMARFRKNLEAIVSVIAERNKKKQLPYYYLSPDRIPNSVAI
Nature of the series: Inhibition of 5-LO in A23187-stimulated human intact neutrophils assessed as reduction in LTB4/5-HETE formation by measuring residual activity at 10 uM measured after 20 mins by RP-HPLC method. The format is tissue-based. As to conditions: Neutrophil. In short, it runs like this:
(§1)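 Human neutrophils at 5 × 10^6/mL in PBS with 0.1% glucose and 1 mM CaCl2. Pre-incubated with compound or 0.1% DMSO for 10 min at 37 °C. Stimulated with 2.5 µM A23187, with or without 20 µM AA, for 10 min at 37 °C. Stopped with cold methanol; PGB1 internal standard. LTB4, its trans isomers and 5-HETE quantified by SPE and RP-HPLC; % of control.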

Series [3] deals with T2, Polyunsaturated fatty acid 5-lipoxygenase (Homo sapiens). Nature of the series: Inhibition of 5-LO in A23187/AA-stimulated human intact neutrophils assessed as reduction in LTB4/5-HETE formation by measuring residual activity at 10 uM measured after 20 mins by RP-HPLC method. The format is tissue-based. As to conditions: Neutrophil. In short, it runs like this:
as §1

Series [4] shares this target. Nature of the series: Inhibition of 5-LO (unknown origin) expressed in Escherichia coli BL21 assessed as residual activity at 10 uM by RP-HPLC method relative to control. In short, it runs like this:
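Human recombinant 5-LO expressed in E. coli BL21 and purified on ATP-agarose. 0.5 µg enzyme in 1 mL PBS + 1 mM EDTA pre-incubated with compound or 0.1% DMSO for 10 min on ice. Reaction started with 20 µM AA and 2 mM CaCl2, run 10 min at 37 °C, stopped with ice-cold methanol. Products analysed; activity as % of control.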

The target in series [5] is T3, Bifunctional epoxide hydrolase 2 (Homo sapiens) (UniProt P34913).
T3 sequence (whole entry): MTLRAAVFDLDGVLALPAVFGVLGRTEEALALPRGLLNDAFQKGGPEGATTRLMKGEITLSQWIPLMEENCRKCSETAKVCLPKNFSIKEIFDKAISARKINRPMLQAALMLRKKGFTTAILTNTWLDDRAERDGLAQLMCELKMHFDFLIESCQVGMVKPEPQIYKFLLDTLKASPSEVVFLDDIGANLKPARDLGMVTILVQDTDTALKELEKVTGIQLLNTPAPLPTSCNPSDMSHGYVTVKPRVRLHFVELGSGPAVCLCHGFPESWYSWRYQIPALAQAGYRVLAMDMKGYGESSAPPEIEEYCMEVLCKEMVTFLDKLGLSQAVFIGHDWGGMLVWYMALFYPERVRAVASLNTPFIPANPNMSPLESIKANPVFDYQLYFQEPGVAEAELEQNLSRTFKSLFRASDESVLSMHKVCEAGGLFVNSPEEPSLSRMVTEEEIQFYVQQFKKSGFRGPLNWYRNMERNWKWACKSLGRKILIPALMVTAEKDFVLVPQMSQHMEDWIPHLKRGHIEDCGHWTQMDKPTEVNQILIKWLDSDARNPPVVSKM
Nature of the series: Inhibition of recombinant human sEH expressed in sf9 insect cells assessed as residual activity at 10 uM using PHOME as substrate preincubated for 15 mins followed by substrate addition and measured after 60 mins relative to control. As to conditions: time 75.0 min. Put shortly: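 Human recombinant sEH from baculovirus-infected Sf9 cells, affinity-purified. Diluted in 25 mM Tris pH 7 with 0.1 mg/mL BSA. Pre-incubated 15 min at room temperature with 10 µM compound or 0.1% DMSO. 50 µM PHOME added, run 60 min at room temperature, stopped with ZnSO4. Fluorescence read at ex 330 / em 465 nm.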

The next series deals with Monocyte. Briefly: Cytotoxicity against human monocyte cells assessed as cell viability at 10 uM measured after 24 hrs by MTT assay. In kind it is cell-based. In short, it runs like this: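 Human monocytes isolated from PBMC by adherence, 0.2 × 10^6 per well in buffer. Exposed to 10 µM compound or 0.5% DMSO for 24 h (37 °C, 5% CO2). MTT for 2 h, then SDS lysis (10%, pH 4.5) for 17 h. Absorbance read at 570 nm; viability as % of vehicle, n = 3.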

A further series deals with A549. Nature of the series: Cytotoxicity against human A549 cells assessed as cell viability at 10 uM measured after 48 hrs by MTT assay. Particulars: a549, 48 h. The format is cell-based. In short, it runs like this:
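A549 cells in DMEM + 10% FBS, 2 × 10^4 per well, seeded in triplicate. Exposed to 10 µM compound or 0.1% DMSO for 48 h at 37 °C, 5% CO2. MTT added for 1 h, formazan dissolved in DMSO, absorbance read at 570 nm. Viability given as % of vehicle, n = 3.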
On the technique in general: Tetrazolium dyes change colour on reduction, which living cells bring about.

Series [6] concerns the target Prostaglandin G/H synthase 1 (Ovis aries) (UniProt P05979). Briefly: Inhibition of ovine COX-1 assessed as residual activity at 10 uM using arachidonic acid as substrate preincubated for 5 mins by RP-HPLC method relative to control. Particulars: time 10.0 min.

Sequence of Prostaglandin G/H synthase 1 (Ovis aries) (P05979 whole entry, looked up): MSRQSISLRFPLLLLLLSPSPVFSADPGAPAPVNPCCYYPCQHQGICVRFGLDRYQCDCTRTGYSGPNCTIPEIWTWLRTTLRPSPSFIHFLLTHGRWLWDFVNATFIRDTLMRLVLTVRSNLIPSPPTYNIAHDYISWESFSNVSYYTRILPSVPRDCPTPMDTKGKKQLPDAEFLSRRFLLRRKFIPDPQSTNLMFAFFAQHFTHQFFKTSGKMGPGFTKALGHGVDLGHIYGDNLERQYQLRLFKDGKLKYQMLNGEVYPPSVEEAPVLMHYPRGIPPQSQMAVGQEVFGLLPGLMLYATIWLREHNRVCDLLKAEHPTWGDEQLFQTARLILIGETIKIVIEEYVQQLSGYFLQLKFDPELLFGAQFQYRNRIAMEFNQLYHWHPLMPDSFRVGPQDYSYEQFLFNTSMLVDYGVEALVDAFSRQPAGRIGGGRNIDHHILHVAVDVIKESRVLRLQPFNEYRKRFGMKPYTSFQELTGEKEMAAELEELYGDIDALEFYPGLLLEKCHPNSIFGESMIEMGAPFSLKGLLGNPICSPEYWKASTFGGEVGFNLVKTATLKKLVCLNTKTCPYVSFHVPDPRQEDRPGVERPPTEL

On to `Oc1cccc(CCc2nc(-c3ccc(-c4ccsc4)cc3)no2)c1`, for which the Activity in series [1] was 76.4%; in series [2] it was 19.9%; in series [3] it was 14.9%; in series [4], 105%; in series [5], above 50%; in the series with Monocyte it was “Non-Toxic”. For the same compound, the Activity entry in the series with A549 was “Non-Toxic”; in series [6] it was 47.7%.
For the compound `Oc1c(F)c(F)cc(-c2nc(-c3ccc(-c4ccsc4)cc3)no2)c1F`, the Activity is 25.4% in series [1]; 1.7% in series [2]; 18.5% in series [3]; 10.3% in series [4]; above 50% in series [5]; “Non-Toxic” in the series on Monocyte. In addition, the Activity entry is “Non-Toxic” in the series on A549 and 34.7% in series [6].

The values above are taken from ChEMBL document CHEMBL4840316, “Structure-based screening for the discovery of 1,2,4-oxadiazoles as promising hits for the development of new anti-inflammatory agents interfering with eicosanoid biosynthesis pathways” (Eur J Med Chem, 2021).
